{"source": "ChEMBL document CHEMBL1137311", "about": "“Peptide inhibitors of West Nile NS3 protease: SAR study of tetrapeptide aldehyde inhibitors” (J Med Chem, 2006)", "note": "Non-standard residues stand in square brackets, D forms with d. Residues, ends and D or L forms follow the SMILES beside them. *: point of attachment. NMeR = CN[C@@H](CCCNC(=N)N)C(=O)O; NMeK = CN[C@@H](CCCCN)C(=O)O; NMeNle = CCCC[C@H](NC)C(=O)O; Phg = N[C@H](C(=O)O)c1ccccc1; dNle = CCCC[C@@H](N)C(=O)O; Nle = CCCC[C@H](N)C(=O)O; Bz = O=C(c1ccccc1)*", "data": [{"experiment": "Inhibition of West Nile virus NS3 protease", "procedure,_shortened": "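Enzyme: WNV CF40-gly-NS3pro187 conjugate at 50 nM, preincubated with a range of inhibitor concentrations for 30 min at 37 °C. Buffer: 50 mM Tris pH 8.5 with 1 mM CHAPS. Reaction started with 20 µM Bz-nKRR-AMC. Fluorescence (ex 385/em 465 nm) followed continuously. IC50 from nonlinear fit of initial velocities, each point in duplicate within a single experiment.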", "units": {"IC50": "µM"}, "values": [{"smiles": "CCCC[C@H](NC(=O)c1ccccc1)C(=O)N[C@@H](CCCCN)C(=O)N[C@@H](CCCN=C(N)N)C(=O)N[C@H](C=O)Cc1c[nH]c2ccccc12", "note": "(Bz-[Nle]KRW-aldehyde)", "IC50": 10}, {"smiles": "C[C@H](NC(=O)c1ccccc1)C(=O)N[C@@H](CCCCN)C(=O)N[C@@H](CCCNC(=N)N)C(=O)N[C@H](C=O)CCCNC(=N)N", "note": "(Bz-AKRR-aldehyde)", "IC50": 0.7}, {"smiles": "CCCC[C@H](NC(=O)c1ccccc1)C(=O)N[C@@H](CCCCN)C(=O)N(C)[C@@H](CCCN=C(N)N)C(=O)N[C@H](C=O)CCCN=C(N)N", "note": "(Bz-[Nle]K[NMeR]R-aldehyde)", "IC50": 57.8}, {"smiles": "CCCC[C@@H](C(=O)N[C@@H](CCCCN)C(=O)N[C@@H](CCCN=C(N)N)C(=O)N[C@H](C=O)CCCN=C(N)N)N(C)C(=O)c1ccccc1", "note": "(Bz-[NMeNle]KRR-aldehyde)", "IC50": 9.3}, {"smiles": "CCCC[C@H](NC(=O)c1ccccc1)C(=O)N[C@H](CCCCN)C(=O)N[C@@H](CCCN=C(N)N)C(=O)N[C@H](C=O)CCCN=C(N)N", "note": "(Bz-[Nle][dK]RR-aldehyde)", "IC50": 23.8}, {"smiles": "CCCC[C@H](NC(=O)c1ccccc1)C(=O)N[C@@H](Cc1ccccc1)C(=O)N[C@@H](CCCNC(=N)N)C(=O)N[C@H](C=O)CCCNC(=N)N", "note": "(Bz-[Nle]FRR-aldehyde)", "IC50": 4.2}, {"smiles": "CCCC[C@H](NC(=O)c1ccccc1)C(=O)N[C@@H](CCCCN)C(=O)N[C@@H](CCCNC(=N)N)C(=O)N[C@H](C=O)CCCCN", "note": "(Bz-[Nle]KRK-aldehyde)", "IC50": 57.7}, {"smiles": "CCCC[C@@H](NC(=O)c1ccccc1)C(=O)N[C@@H](CCCCN)C(=O)N[C@@H](CCCN=C(N)N)C(=O)N[C@H](C=O)CCCN=C(N)N", "note": "(Bz-[dNle]KRR-aldehyde)", "IC50": 2.6}, {"smiles": "CCCC[C@H](NC(=O)c1ccccc1)C(=O)N[C@@H](CCCCN)C(=O)N[C@@H](CCCNC(=N)N)C(=O)N[C@H](C=O)Cc1cnc[nH]1", "note": "(Bz-[Nle]KRH-aldehyde)", "IC50": 43.1}, {"smiles": "CCCC[C@H](NC(=O)c1ccccc1)C(=O)N[C@@H](CCCCN)C(=O)N[C@@H](CCCNC(=N)N)C(=O)N[C@H](C=O)Cc1ccccc1", "note": "(Bz-[Nle]KRF-aldehyde)", "IC50": 110}, {"smiles": "CCCC[C@H](NC(=O)c1ccccc1)C(=O)N[C@@H](CCCCN)C(=O)N[C@H](CCCN=C(N)N)C(=O)N[C@H](C=O)CCCN=C(N)N", "note": "(Bz-[Nle]K[dR]R-aldehyde)", "IC50": 129}, {"smiles": "NCCCC[C@H](NC(=O)[C@H](Cc1ccccc1)NC(=O)c1ccccc1)C(=O)N[C@@H](CCCN=C(N)N)C(=O)N[C@H](C=O)CCCN=C(N)N", "note": "(Bz-FKRR-aldehyde)", "IC50": 1.2}, {"smiles": "CCCC[C@H](NC(=O)c1ccccc1)C(=O)N1CCC[C@H]1C(=O)N[C@@H](CCCN=C(N)N)C(=O)N[C@H](C=O)CCCN=C(N)N", "note": "(Bz-[Nle]PRR-aldehyde)", "IC50": 14.3}, {"smiles": "CCCC[C@H](NC(=O)c1ccccc1)C(=O)N[C@@H](CCCCN)C(=O)N[C@@H](CCCNC(=N)N)C(=O)N[C@H](C=O)CCCNC(=N)N", "note": "(Bz-[Nle]KRR-aldehyde)", "IC50": 4.1}, {"smiles": "CCCC[C@H](NC(=O)c1ccccc1)C(=O)N[C@@H](CCCCN)C(=O)N[C@@H](CCCN=C(N)N)C(=O)N[C@@H](C)C=O", "note": "(Bz-[Nle]KRA-aldehyde)", "IC50": 4.6}, {"smiles": "CCCC[C@H](NC(=O)c1ccccc1)C(=O)N[C@@H](CCCCN)C(=O)N[C@@H](CCCCN)C(=O)N[C@H](C=O)CCCNC(=N)N", "note": "(Bz-[Nle]KKR-aldehyde)", "IC50": 1.9}, {"smiles": "CCCC[C@H](NC(=O)c1ccccc1)C(=O)N[C@@H](CCCCN)C(=O)N[C@@H](CCCN=C(N)N)C(=O)N[C@@H](C=O)CCCN=C(N)N", "note": "(Bz-[Nle]KR[dR]-aldehyde)", "IC50": 14}, {"smiles": "CCCC[C@H](NC(=O)c1ccccc1)C(=O)N[C@@H](C)C(=O)N[C@@H](CCCNC(=N)N)C(=O)N[C@H](C=O)CCCNC(=N)N", "note": "(Bz-[Nle]ARR-aldehyde)", "IC50": 3.8}, {"smiles": "CCCC[C@H](NC(=O)c1ccccc1)C(=O)N[C@@H](CCCCN)C(=O)N[C@@H](C)C(=O)N[C@H](C=O)CCCN=C(N)N", "note": "(Bz-[Nle]KAR-aldehyde)", "IC50": 262}, {"smiles": "CCCC[C@H](NC(=O)c1ccccc1)C(=O)N[C@@H](CCCCN)C(=O)N[C@@H](CCCNC(=N)N)C(=O)N[C@H](C=O)c1ccccc1", "note": "(Bz-[Nle]KR[Phg]-aldehyde)", "IC50": 90.9}, {"smiles": "CCCC[C@H](NC(=O)c1ccccc1)C(=O)N(C)[C@@H](CCCCN)C(=O)N[C@@H](CCCN=C(N)N)C(=O)N[C@H](C=O)CCCN=C(N)N", "note": "(Bz-[Nle][NMeK]RR-aldehyde)", "IC50": 73.6}, {"smiles": "CCCC[C@H](NC(=O)c1ccccc1)C(=O)N[C@@H](CCCCN)C(=O)N[C@@H](Cc1ccccc1)C(=O)N[C@H](C=O)CCCNC(=N)N", "note": "(Bz-[Nle]KFR-aldehyde)", "IC50": 108}]}]}
